Results from paper PMC11737066 (RSC Advances, 2025).

Assay: Parallel artificial membrane permeability assay
Type: in vitro ADME
Conditions: 24 h incubation at 37 °C; initial minus final donor and acceptor concentration
Outline: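 Artificial membrane made of 1% (mass fraction) lecithin in dodecane, applied to hydrophobic PVDF filter donor wells. Test compound solution was added to the donor side, and the donor/acceptor sandwich was incubated 24 h at 37 °C. Donor and acceptor concentrations were taken from maximum absorbance (scan 190–400 nm). Membrane integrity was checked with brilliant cresyl blue and lucifer yellow.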

Compound	% of compound integrated in membrane
CCCCCCCCCCCC[N+](C)(C)Cc1ccccc1.[Br-] [BAB, dimethyldodecylbenzylammonium bromide]	≈ 97%
CCCCCCCCCCCCCCCC[n+]1ccccc1 [CPC, cetylpyridinium chloride]	≈ 97%
